Source: ChEMBL document CHEMBL4251671, “Microporenic Acids A-G, Biofilm Inhibitors, and Antimicrobial Agents from the Basidiomycete Microporus Species” (J Nat Prod, 2018)
In brackets after ≈: the same amount, converted by molar mass. Activity calls are given as the source filed them. The rule behind the calls is not given here.

What was measured:
Bacillus subtilis = experiment: Antimicrobial activity against Bacillus subtilis DSM 10 by serial dilution method; assay type: functional
Summary of the method: (§1)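 MIC by serial dilution in microtiter plates, in triplicate. YMG medium for yeasts and filamentous fungi, EBS for bacteria. Starting concentration 300 μg/mL.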

Micrococcus luteus = experiment: Antimicrobial activity against Micrococcus luteus DSM 1790 by serial dilution method; assay type: functional; summary of the method: as §1
Staphylococcus aureus [1] = experiment: Antimicrobial activity against Staphylococcus aureus DSM 346 by serial dilution method; assay type: functional; summary of the method: as §1
Mucor plumbeus = experiment: Antimicrobial activity against Mucor plumbeus MUCL 49355 by serial dilution method; assay type: functional; summary of the method: as §1
Yamadazyma tenuis = experiment: Antimicrobial activity against Candida tenuis MUCL 29982 by serial dilution method; assay type: functional; summary of the method: as §1
Wickerhamomyces anomalus = experiment: Antimicrobial activity against Pichia anomala DSM 6766 by serial dilution method; assay type: functional; summary of the method: as §1
KB 3-1 [2] = experiment: Cytotoxicity against human KB 3.1 cells assessed as inhibition of cell growth at 37 ug/ml after 5 days by MTT assay; assay type: cell-based; details: kb 3-1, 120 h
L929 [3] = experiment: Cytotoxicity against mouse L929 cells assessed as inhibition of cell growth at 37 ug/ml after 5 days by MTT assay; assay type: cell-based; details: l929, 120 h
Escherichia coli [4] = details: DSM 498
Staphylococcus aureus [5] = experiment: Antimicrobial activity against Staphylococcus aureus DSM 1104 by serial dilution method; assay type: functional
Candida albicans [6] = experiment: Antibiofilm activity against Candida albicans DSM 11225 preformed biofilm after 24 hrs by MTT assay; assay type: functional, organism-based
Summary of the method: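 C. albicans set to 0.5 McFarland turbidity; biofilm preformed 4 h at 37 °C in SB broth, then treated with serially diluted compounds for a further 24 h at 37 °C. Dispersal read by MTT reduction. Triplicate, two repetitions; methanol as negative control.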

Staphylococcus aureus [7] = experiment: Antibiofilm activity against Staphylococcus aureus DSM 1104 at 150 ug/ml after 24 hrs by crystal violet staining based assay relative to control; assay type: functional; details: DSM 1104, 24 h
Summary of the method: (§2)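 S. aureus set to 0.5 McFarland turbidity and grown with serially diluted compounds in CASO broth with 4% glucose, 24 h, 37 °C. Biofilm stained with crystal violet 15 min, washed three times, dye extracted with dilute acetic acid, absorbance read at 550 nm. Two repeats of three parallel experiments; methanol as negative control.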

Staphylococcus aureus [8] = experiment: Antibiofilm activity against Staphylococcus aureus DSM 1104 at 75 ug/ml after 24 hrs by crystal violet staining based assay relative to control; assay type: functional; details: DSM 1104, 24 h; summary of the method: as §2
Staphylococcus aureus [9] = experiment: Antibiofilm activity against Staphylococcus aureus DSM 1104 at 37 ug/ml after 24 hrs by crystal violet staining based assay relative to control; assay type: functional; details: DSM 1104, 24 h; summary of the method: as §2
Staphylococcus aureus [10] = experiment: Antibiofilm activity against Staphylococcus aureus DSM 1104 preformed biofilm after 24 hrs by crystal violet staining based assay; assay type: functional, organism-based
Summary of the method: (§3)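 S. aureus set to 0.5 McFarland turbidity; biofilm preformed 24 h in CASO broth with 4% glucose, then exposed to compounds a further 24 h at 37 °C. Remaining biofilm quantified by crystal violet staining. Triplicate, two repetitions.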

L929 [11] = experiment: Cytotoxicity against mouse L929 cells assessed as inhibition of cell growth after 5 days by MTT assay; assay type: cell-based; details: L929, 120 h
Summary of the method: (§4)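 IC50 determined by the previously described in vitro cytotoxicity method against mouse fibroblast L929 and HeLa-derived KB-3.1 cells. Compounds were tested from a starting concentration of 37 μg/mL.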

KB 3-1 [12] = experiment: Cytotoxicity against human KB 3.1 cells assessed as inhibition of cell growth after 5 days by MTT assay; assay type: cell-based; details: KB 3-1, 120 h; summary of the method: as §4
Candida albicans [13] = experiment: Antimicrobial activity against Candida albicans DSM 11225 by serial dilution method; assay type: functional
Staphylococcus aureus [14] = experiment: Antibiofilm activity against Staphylococcus aureus DSM 1104 at 256 ug/ml after 24 hrs by crystal violet staining based assay relative to control; assay type: functional; details: DSM 1104, 24 h; summary of the method: as §2
Staphylococcus aureus [15] = experiment: Antibiofilm activity against Staphylococcus aureus DSM 1104 at 64 ug/ml after 24 hrs by crystal violet staining based assay relative to control; assay type: functional; details: DSM 1104, 24 h; summary of the method: as §2
Staphylococcus aureus [16] = experiment: Antibiofilm activity against Staphylococcus aureus DSM 1104 at 16 ug/ml after 24 hrs by crystal violet staining based assay relative to control; assay type: functional; details: DSM 1104, 24 h; summary of the method: as §2
Staphylococcus aureus [17] = experiment: Antibiofilm activity against Staphylococcus aureus DSM 1104 preformed biofilm at 256 ug/ml after 24 hrs by crystal violet staining based assay relative to control; assay type: functional; details: DSM 1104, 24 h; summary of the method: as §3
Staphylococcus aureus [18] = experiment: Antibiofilm activity against Staphylococcus aureus DSM 1104 preformed biofilm at 128 ug/ml after 24 hrs by crystal violet staining based assay relative to control; assay type: functional; details: DSM 1104, 24 h; summary of the method: as §3
Staphylococcus aureus [19] = experiment: Antibiofilm activity against Staphylococcus aureus DSM 1104 preformed biofilm at 64 ug/ml after 24 hrs by crystal violet staining based assay relative to control; assay type: functional; details: DSM 1104, 24 h; summary of the method: as §3
Candida albicans [20] = experiment: Antibiofilm activity against Candida albicans DSM 11225 preformed biofilm at 16 ug/ml after 24 hrs by MTT assay relative to control; assay type: functional; details: DSM 11225, 24 h
Candida albicans [21] = experiment: Antibiofilm activity against Candida albicans DSM 11225 preformed biofilm at 8 ug/ml after 24 hrs by MTT assay relative to control; assay type: functional; details: DSM 11225, 24 h
Staphylococcus aureus [22] = experiment: Antibiofilm activity against Staphylococcus aureus DSM 1104 after 24 hrs by crystal violet staining based assay; assay type: functional, organism-based; summary of the method: as §2
Escherichia coli [23] = experiment: microbe, parasite or virus in culture; details: DSM 498
Staphylococcus aureus [24] = experiment: Antibiofilm activity against Staphylococcus aureus DSM 1104 at 128 ug/ml after 24 hrs by crystal violet staining based assay relative to control; assay type: functional; details: DSM 1104, 24 h; summary of the method: as §2

Compound	MIC (Bacillus subtilis)	MIC (Micrococcus luteus) [µg/mL]	MIC (Staphylococcus aureus [1])	MIC (Mucor plumbeus)	MIC (Yamadazyma tenuis)	MIC (Wickerhamomyces anomalus)	Activity (KB 3-1 [2])	Activity (L929 [3])	MIC (Escherichia coli [4])	MIC (Staphylococcus aureus [5]) [µg/mL]	further results
C/C(=C\CC/C(C)=C/CC/C(C)=C/CC/C(C)=C/CO[C@@H](C(=O)O)[C@H](CC(=O)O)C(=O)O)CO	37.5 µg/mL (≈ 78 µM)	18.8 (≈ 39 µM)	75 µg/mL (≈ 156 µM)	75 µg/mL (≈ 156 µM)	37.5 µg/mL (≈ 78 µM)	inactive	Non-Toxic	Non-Toxic	inactive	–	–
C[C@@H]1CO[C@H]2[C@@H]1CC[C@H](C)[C@]21C=C(CO)CC1	300 µg/mL (≈ 1270 µM)	75 (≈ 317 µM)	inactive	75 µg/mL (≈ 317 µM)	inactive	inactive	Non-Toxic	Non-Toxic	inactive	–	–
CN(C)[C@@H]1C(=O)C(C(N)=O)=C(O)[C@@]2(O)C(=O)C3=C(O)c4c(O)cccc4[C@@](C)(O)[C@H]3[C@H](O)[C@@H]12	–	8.3 (≈ 18 µM)	1 µg/mL (≈ 2.17 µM)	–	–	–	–	–	–	1 (≈ 2.17 µM)	–
C=C1C(=O)O[C@@H](C)[C@@H]1O	–	–	–	–	–	–	–	–	–	150 (≈ 1170 µM)	Activity (Candida albicans [6]): inactive; inhibition at 150 µg/mL (Staphylococcus aureus [7]): 99%; inhibition at 75 µg/mL (Staphylococcus aureus [8]): 92%; inhibition at 37 µg/mL (Staphylococcus aureus [9]): 85%; Activity (Staphylococcus aureus [10]): inactive
C/C(=C\c1csc(C)n1)[C@@H]1C[C@@H]2O[C@]2(C)CCC[C@H](C)[C@H](O)[C@@H](C)C(=O)C(C)(C)[C@@H](O)CC(=O)O1 [PATUPILONE]	–	–	–	–	–	–	–	–	–	–	IC50 (L929 [11]): 0.0014 µM
CC(C)=CCC/C(C)=C/CC/C(C)=C/CC/C(C)=C/CO[C@@H](C(=O)O)[C@H](CC(=O)O)C(=O)O	300 µg/mL (≈ 646 µM)	37.5 (≈ 80.7 µM)	300 µg/mL (≈ 646 µM)	75 µg/mL (≈ 161 µM)	300 µg/mL (≈ 646 µM)	–	–	Non-Toxic	inactive	> 256	MIC (Wickerhamomyces anomalus; Hansenula anomala): 150 µg/mL (≈ 323 µM); IC50 (KB 3-1 [12]): 6 µM; MIC (Candida albicans [13]): 64 µg/mL (≈ 138 µM); inhibition at 256 µg/mL (Staphylococcus aureus [14]): 86%; inhibition at 64 µg/mL (Staphylococcus aureus [15]): 54%; inhibition at 16 µg/mL (Staphylococcus aureus [16]): 28%; inhibition at 256 µg/mL (Staphylococcus aureus [17]): 49%; inhibition at 128 µg/mL (Staphylococcus aureus [18]): 37%; inhibition at 64 µg/mL (Staphylococcus aureus [19]): 1.5%; inhibition at 16 µg/mL (Candida albicans [20]): 72%; inhibition at 8 µg/mL (Candida albicans [21]): 52%; Activity (Staphylococcus aureus [22]): Dose-dependent effect
C/C(=C\CC/C(C)=C/CO[C@@H](C(=O)O)[C@H](CC(=O)O)C(=O)O)CC/C=C(\C)CC[C@H](O)C(C)(C)O	inactive	300 (≈ 602 µM)	inactive	300 µg/mL (≈ 602 µM)	inactive	inactive	Non-Toxic	Non-Toxic	inactive	–	–
NYSTATIN	–	–	–	9.4 µg/mL	16.7 µg/mL	16.7 µg/mL	–	–	–	–	MIC (Candida albicans [13]): 16.7 µg/mL
C/C(=C\CC/C(C)=C/CO[C@@H](C(=O)O)[C@H](CC(=O)O)C(=O)O)CC/C=C(\C)CC/C=C(\C)C(=O)O	inactive	75 (≈ 152 µM)	inactive	inactive	inactive	inactive	Non-Toxic	Non-Toxic	inactive	–	–
O=C(O)c1cn(C2CC2)c2cc(N3CCNCC3)c(F)cc2c1=O [CIPROFLOXACIN]	2.3 µg/mL (≈ 6.94 µM)	–	–	–	–	–	–	–	–	–	MIC (Escherichia coli [23]): 2.3 µg/mL (≈ 6.94 µM)
CC(C)=CCC/C(C)=C/CC/C(C)=C/CO[C@@H](C(=O)O)[C@H](CC(=O)O)C(=O)O	18.8 µg/mL (≈ 47.4 µM)	9.4 (≈ 23.7 µM)	150 µg/mL (≈ 378 µM)	75 µg/mL (≈ 189 µM)	37.5 µg/mL (≈ 94.6 µM)	inactive	Non-Toxic	Non-Toxic	inactive	–	–
CC(C)=CCC[C@@](C)(O)[C@@H](O)CC/C(C)=C/CC/C(C)=C/CO[C@@H](C(=O)O)[C@H](CC(=O)O)C(=O)O	inactive	–	inactive	inactive	inactive	inactive	Non-Toxic	Non-Toxic	inactive	–	–
COC(=O)C[C@H](C(=O)O)[C@@H](OC/C=C(\C)CC/C=C(\C)CC/C=C(\C)CCC=C(C)C)C(=O)O	300 µg/mL (≈ 627 µM)	37.5 (≈ 78.3 µM)	300 µg/mL (≈ 627 µM)	150 µg/mL (≈ 313 µM)	inactive	inactive	Non-Toxic	Non-Toxic	inactive	> 256	inhibition at 256 µg/mL (Staphylococcus aureus [14]): 86%; inhibition at 64 µg/mL (Staphylococcus aureus [15]): 11%; inhibition at 128 µg/mL (Staphylococcus aureus [24]): 38%; Activity (Staphylococcus aureus [22]): Dose-dependent effect
